As usually defined, the IC50 is the point on the concentration scale where inhibition reaches its midpoint.

The assay can be described thus: Inhibitory concentration against rat Calcium-activated potassium channel (IKca). An outline of the steps: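 IC50 taken as the mean of at least two separate experiments, each run in triplicate.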
Consider `COC(=O)C1=C(C)CC(C)=C(C(=O)O)C1c1ccc(Cl)c(C(F)(F)F)c1` (stereo not given), for which the IC50 is above 1000 nM. Regarding `CNC1=C(C(=O)OC)C(c2cccc([N+](=O)[O-])c2)C(C(=O)OC)=C(C)C1` (stereo not given), the IC50 was determined as 25 nM.

As to `COC(=O)C1=C(C)CC(C)=C(C(=O)OC)C1c1cc(Cl)cc(Cl)c1`, the IC50 stood at 100 nM. As to `CNC1=C(C(=O)OC)C(c2cccc(Cl)c2Cl)C2=C(COC2=O)C1` (stereo not given), the IC50 stood at 400 nM. On to `COC(=O)C1=C(C)CC(C)=C(C(N)=O)C1c1ccc(Cl)c(C(F)(F)F)c1` (stereo not given), for which the IC50 was determined as 30 nM. For `CCO/C(O)=C1/C(=O)CC2=C(C(=O)OC2)C1c1ccccc1Cl` (stereo not given) the value was 200 nM; for `CCO/C(O)=C1/C(=O)CC2=C(C(=O)OC2)C1c1ccc(Cl)c(C(F)(F)F)c1` (stereo not given), 40 nM; for `CNC1=C(C(=O)OC)C(c2ccc(C(F)(F)F)cc2)C(C(=O)OC)=C(C)C1` (stereo not given), 200 nM. With `COC(=O)C1=C(C)CC2=C(C(=O)OC2)C1c1ccc(Cl)c(C(F)(F)F)c1` (stereo not given), the IC50 was determined as 8 nM. On to `COC(=O)C1=C(C)CC(C)=C(C(=O)OC)C1c1cccnc1`, for which the IC50 is above 1000 nM. For `COC(=O)C1=C(C)CC(C)=C(C(=O)OC)C1C1CCCCC1`, the IC50 was above 1000 nM. For `COC(=O)C1=C(C)CC(C)=C(C(=O)OC(C)(C)C)C1c1ccc(Cl)c(C(F)(F)F)c1` (stereo not given) the value was above 1000 nM.

For the molecule `CNC1=C(C(=O)OC)C(c2ccc([N+](=O)[O-])cc2)C(C(=O)OC)=C(C)C1` (stereo not given), the IC50 was determined as 20 nM.

Consider `COC(=O)C1=C(C)CC(C)=C(C(=O)OC)C1c1ccc(Cl)c(C(F)(F)F)c1`, for which the IC50 is 1.5 nM. In the case of `CNC1=C(C(=O)OC)C(c2cccc([N+](=O)[O-])c2)C2=C(COC2=O)C1` (stereo not given), the IC50 amounted to 200 nM.

Values taken from ChEMBL document CHEMBL1144251, “IKCa-channel blockers. Part 2: discovery of cyclohexadienes” (Bioorg Med Chem Lett, 2005).
